Screens from PubChem.
Platelet DG rel: platelet dense granule release activity; human platelet-rich plasma, SFLLRN dense granule ATP release, luminescence; inhibition, %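 (compounds screened at 7.5 µM in platelet-rich plasma)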; 0.22% of 300,000 active; AID 1663;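 active = mean replicate score, as percent of positive control, at or above 50; inconclusive = mean below 50 but at least one replicate at or above 50; inactive = mean and every replicate below 50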
TRPC6 inhibitor: mouse TRPC6 channel inhibition; Q61143; HEK293-TRPC6, membrane potential dye, ACh-evoked depolarization; active compounds read low; 1.1% of 310,000 active; B-score at 10 µM;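 active = B-score under library mean minus 3 SD, initial fluorescence not abnormally high, positive integrated signal ratio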;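 note: B-score derived from integrated fluorescence ratio over the kinetic read; more negative B-score means stronger inhibition of depolarization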
Target sequence (Q61143 whole entry, looked up): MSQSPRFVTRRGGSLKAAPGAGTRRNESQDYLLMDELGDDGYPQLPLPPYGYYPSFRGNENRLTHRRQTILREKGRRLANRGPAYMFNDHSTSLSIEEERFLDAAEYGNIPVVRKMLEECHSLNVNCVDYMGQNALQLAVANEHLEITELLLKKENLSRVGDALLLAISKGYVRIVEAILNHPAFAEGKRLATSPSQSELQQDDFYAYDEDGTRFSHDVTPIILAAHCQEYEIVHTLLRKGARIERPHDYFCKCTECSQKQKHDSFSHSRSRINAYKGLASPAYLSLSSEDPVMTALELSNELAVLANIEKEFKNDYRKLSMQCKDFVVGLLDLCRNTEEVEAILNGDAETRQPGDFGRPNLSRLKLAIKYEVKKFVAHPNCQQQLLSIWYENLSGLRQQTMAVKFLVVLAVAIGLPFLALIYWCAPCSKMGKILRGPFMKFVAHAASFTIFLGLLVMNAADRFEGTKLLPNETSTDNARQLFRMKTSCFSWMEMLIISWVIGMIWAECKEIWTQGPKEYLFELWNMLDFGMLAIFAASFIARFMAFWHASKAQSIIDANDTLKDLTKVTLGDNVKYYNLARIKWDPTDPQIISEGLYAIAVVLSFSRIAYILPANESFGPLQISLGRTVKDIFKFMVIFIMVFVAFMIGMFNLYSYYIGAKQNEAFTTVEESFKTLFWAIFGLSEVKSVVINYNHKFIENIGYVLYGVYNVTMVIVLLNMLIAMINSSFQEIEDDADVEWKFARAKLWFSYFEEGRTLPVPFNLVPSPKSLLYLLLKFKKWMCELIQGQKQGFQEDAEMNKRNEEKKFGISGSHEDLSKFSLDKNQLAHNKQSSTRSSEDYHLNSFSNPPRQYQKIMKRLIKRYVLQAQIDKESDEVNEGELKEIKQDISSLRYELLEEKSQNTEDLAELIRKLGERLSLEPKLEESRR
TRPC4 potent: allosteric potentiators of mouse TRPC4 channel; 0.42% of 310,000 active; B-score at 10 µM; HEK293 TRPC4beta/mu-opioid, DAMGO EC20, Fluo-4 Ca2+ flux; active compounds read high; AID 2227;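 active = B-score of calcium response area above 5 SD of library B-scores, with initial fluorescence ratio within 5 SD of library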;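 note: B-score of integrated fluorescence ratio over time as area under calcium response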
TRPC4 act: activators of mouse TRPC4 channel | B-score at 10 µM | Q9QUQ5 | 0.49% of 310,000 active | HEK293 TRPC4beta/mu-opioid, Fluo4 calcium fluorescence; active compounds read high;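 active = B-score above 5 SD of library B-scores, and initial fluorescence ratio not above library mean plus 5 SD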;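 note: positive B-score marks a calcium rise read as TRPC4 activation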
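Test system: HEK293 cells stably co-expressing mouse TRPC4beta and mu-opioid receptor | Schedule: Fluo4 dye loading 45 min at room temperature, 110 s recording | Measured by: Kinetic Fluo4 calcium fluorescence, 5 s baseline at 1 Hz | Evaluation: B score of integrated ratio | Controls: Buffer (low) and maximal DAMGO (high)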
TRPC6 act: mouse TRPC6 channel activation. B-score at 10 µM. Q61143. 0.13% of 310,000 active. AID 2550. HEK293-TRPC6 membrane potential dye fluorescence; active compounds read high;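 active = B-score of the integrated fluorescence ratio above library mean plus 3 SD, and starting fluorescence ratio within library mean plus 5 SD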;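 note: higher score means more depolarization so channel activation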
TRPC4 inh: TRPC4 (mouse) channel inhibition | Q9QUQ5 | HEK293 TRPC4beta/mu-opioid, DAMGO-evoked Fluo4 calcium flux; active compounds read low | B-score at 10 µM | 0.39% of 300,000 active;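 active = B-score over 3 SD under the library average, no early fluorescence shift, positive overall ratio signal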
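material = TRPC4beta/mu-opioid receptor HEK293 cell line | probe or stimulus = sequential submaximal and maximal DAMGO stimulation | compound dosing = one concentration per compound | measured by = Fluo4 Ca2+ flux fluorescence | evaluation = integrated fluorescence ratio relative to baseline, converted to per-well B score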
TRPC4 spec 2: second selectivity test of TRPC6 inhibitors: effect on mouse TRPC4 | shares compounds with TRPC6 inhibitor | HEK293 TRPC4/MOR, membrane potential dye fluorescence; channel activated by saturating DAMGO dose | inhibition, % at 10 µM | 42% of 920 active | AID 2776;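 active = compounds whose fluorescence signal differed from control wells by over 3 SD, either direction, in both duplicate plates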
TRPC4 spec: mouse TRPC4 off-target activity of TRPC6 inhibitors. shares compounds with TRPC6 inhibitor. HEK293 TRPC4/mu-opioid, membrane potential fluorescence. AID 2777. 61% of 920 active. activity change, negative = inhibition, % at 10 µM;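 active = rise or fall in signal beyond 3 SD of buffer-only wells in both replicate plates, either sign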;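 note: integrated kinetic ratio of fluorescence range over baseline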
HEK293 MPD ctr 2-1: parental HEK293 nonspecific activity of TRPC6 inhibitors, second screen; shares compounds with TRPC6 inhibitor; parental HEK293 membrane potential dye fluorescence; maximal acetylcholine challenge after compound addition; signal change vs control, % at 10 µM; 31% of 920 active;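 active = membrane potential signal moving either way by over 3 SD of the maximum-effect control, in both duplicate plates, meaning non-specific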
HEK293 MPD ctr-1: parental HEK293 nonspecific activity of TRPC6 inhibitors; shares compounds with TRPC6 inhibitor; membrane potential signal change, % at 10 µM; 60% of 920 active; AID 2780; parental HEK293 membrane potential dye fluorescence;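 active = membrane potential signal shifting up or down by more than 3 SD of buffer-only wells, on both duplicate plates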
HEK293 MPD ctr-2: checks TRPC6 modulator effects in parental HEK293 cells; shares compounds with TRPC6 inhibitor; membrane potential dye fluorescence; membrane potential signal change, % at 10 µM; 51% of 2,400 active; AID 488924;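 active = membrane potential signal moves up or down beyond 5 SD from buffer-only wells, on both duplicate plates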
HEK293 MPD ctr 2-2: second check of TRPC6 modulator effects in parental HEK293 cells | inhibition, % at 10 µM | membrane potential dye fluorescence; after compound, maximal acetylcholine stimulation | 14% of 2,400 active | shares compounds with TRPC6 inhibitor | AID 488926;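 active = membrane potential signal drops by more than 5 SD from the mean control signal, in both duplicate plates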;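 note: plate controls were acetylcholine ECmax control wells for no effect and buffer only wells for full effect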
TRPC4 ctr mod: selectivity of TRPC6 modulators against mouse TRPC4. shares compounds with TRPC6 inhibitor. HEK293 TRPC4/mu-opioid, membrane potential fluorescence. percent change from control (negative = decrease, positive = increase), % at 10 µM. 69% of 2,400 active. AID 488927;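 active = membrane potential signal moved up or down beyond 5 SD of buffer control wells, in both duplicate plates, actives on both sides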;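 note: plate controls were assay buffer wells for no effect and DAMGO maximal-effect wells for full effect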
TRPC4 ctr inh 2: second selectivity test of TRPC6 modulators against mouse TRPC4 | AID 488928 | HEK293 TRPC4/mu-opioid, membrane potential dye fluorescence; stimulated with maximal-effect DAMGO | inhibition, % at 10 µM | shares compounds with TRPC6 inhibitor | 55% of 2,400 active;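 active = drop in membrane potential signal beyond 5 SD of the control wells in both duplicate plates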;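 note: TRPC4 counter screen for TRPC6 hits run under conditions tuned for TRPC6 not TRPC4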
TRPC6 inh conf: mouse TRPC6 inhibitor confirmation; HEK293-TRPC6, membrane potential dye, ACh-evoked depolarization; shares compounds with TRPC6 inhibitor; AID 488960; inhibition, % at 10 µM; 43% of 3,300 active;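 active = fluorescence ratio falls more than 5 SD below the full-stimulation control mean, in both duplicate runs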;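 note: integrated fluorescence ratio of peak minus minimum over baseline after agonist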
TRPC6 act confirm: mouse TRPC6 activator confirmation; shares compounds with TRPC6 inhibitor; HEK293-TRPC6 membrane potential dye fluorescence, FDSS; activation, % at 10 µM; 11% of 2,800 active;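 active = ratio signal rise beyond 5 SD above unstimulated control wells' mean, seen in both duplicate runs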;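 note: plate controls were buffer EC0 wells for no effect and acetylcholine ECmax response for full effect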
* marks the source's active call; other numbers are inactive results. Sampled rows, rich in hits. Any-hit rate of the full collection: about 2.5%.

`COc1ccc(C(C)n2c(C)c3c(C)nnc(C)c3c2C)cc1` (stereo unspecified) gave Platelet DG rel 8.6, TRPC6 inhibitor -8.12*, TRPC4 potent inactive, TRPC4 act inactive, TRPC6 act inactive, TRPC4 inh inactive, HEK293 MPD ctr-2 -219.5%*, HEK293 MPD ctr 2-2 inactive, TRPC4 ctr mod -30.0%*, TRPC4 ctr inh 2 65.0%*, TRPC6 inh conf inactive and TRPC6 act confirm inactive.
COCCNC(=S)N1CCOCC1 was read as Platelet DG rel -0.7, TRPC6 inhibitor inactive, TRPC4 potent inactive, TRPC4 act inactive, TRPC6 act inactive and TRPC4 inh inactive.
Screening Cc1ccc(CN2CCN(/N=C/c3cccs3)CC2)cc1 returned Platelet DG rel 8.4, TRPC6 inhibitor inactive, TRPC4 potent inactive, TRPC4 act inactive, TRPC6 act inactive and TRPC4 inh inactive.
c1ccc(CNc2nc(-c3ccccn3)nc3ccccc23)cc1 was read as Platelet DG rel 2.8, TRPC6 inhibitor -7*, TRPC4 potent inactive, TRPC4 act inactive, TRPC6 act inactive, TRPC4 inh inactive, HEK293 MPD ctr-2 -207.5%*, HEK293 MPD ctr 2-2 inactive, TRPC4 ctr mod -40.5%*, TRPC4 ctr inh 2 61.5%*, TRPC6 inh conf 39.5%* and TRPC6 act confirm inactive.
O=C1CCC([N+](=O)[O-])C(c2ccccc2Cl)N1 (stereo unspecified) was read as TRPC6 inhibitor inactive, TRPC4 potent inactive, TRPC4 act inactive, TRPC6 act inactive and TRPC4 inh inactive.
CCCn1c(C)cc(/C=C(\C#N)C(=O)OCC(=O)Nc2cccc(OC)c2)c1C was read as Platelet DG rel -20.9, TRPC6 inhibitor inactive, TRPC4 potent inactive, TRPC4 act inactive, TRPC6 act inactive and TRPC4 inh inactive.
For Cn1c(=O)c2c(nc(SCCN3CCCCC3)n2Cc2ccc(Cl)cc2)n(C)c1=O the results were Platelet DG rel -1.1, TRPC6 inhibitor -6.23*, TRPC4 potent 40*, TRPC4 act 80*, TRPC6 act inactive, TRPC4 inh inactive, HEK293 MPD ctr-2 -121.0%*, HEK293 MPD ctr 2-2 inactive, TRPC4 ctr mod 26.5%*, TRPC4 ctr inh 2 93.0%*, TRPC6 inh conf inactive and TRPC6 act confirm inactive.
For COc1ccc2cc(C(=O)N3CCN(Cc4ccc5c(c4)OCO5)CC3)[nH]c2c1 the results were Platelet DG rel inconclusive, TRPC6 inhibitor inactive, TRPC4 potent inactive, TRPC4 act inactive, TRPC6 act inactive and TRPC4 inh inactive.
`CN1CCN(c2nc3c(c(=O)[nH]c(=O)n3C)n2CCCSc2ncccn2)CC1` gave Platelet DG rel -2.6, TRPC6 inhibitor -5.9*, TRPC4 potent inactive, TRPC4 act inactive, TRPC6 act inactive, TRPC4 inh inactive, HEK293 MPD ctr-2 -166.0%*, HEK293 MPD ctr 2-2 inactive, TRPC4 ctr mod -30.0%*, TRPC4 ctr inh 2 inactive, TRPC6 inh conf inactive and TRPC6 act confirm inactive.
COCCOC(=O)c1c(N)n(CCCN2CCOCC2)c2nc3ccccc3nc12 was read as Platelet DG rel -14.1, TRPC6 inhibitor inactive, TRPC4 potent inactive, TRPC4 act inactive, TRPC6 act inactive and TRPC4 inh inactive.
`O=C(Nc1ccc(Cl)c([N+](=O)[O-])c1)C(Sc1ccccc1)c1ccccc1` (stereo unspecified) gave Platelet DG rel 7.9, TRPC6 inhibitor inactive, TRPC4 potent inactive, TRPC4 act inactive, TRPC6 act inactive and TRPC4 inh inactive.
Screening COc1ccccc1-c1cc(C(F)(F)F)nc(S(=O)(=O)CCCC(=O)N2CCOCC2)n1 returned Platelet DG rel -0.6, TRPC6 inhibitor inactive, TRPC4 potent inactive, TRPC4 act inactive, TRPC6 act inactive and TRPC4 inh inactive.
`CCCCn1nnnc1SCC(=O)c1cc(Cl)ccc1OC` gave Platelet DG rel 5.6, TRPC6 inhibitor inactive, TRPC4 potent inactive, TRPC4 act inactive, TRPC6 act inactive and TRPC4 inh inactive.
C/C(=N\NC1=NCCN1)c1ccc(N)c([N+](=O)[O-])c1 was read as Platelet DG rel 2.1, TRPC6 inhibitor -5.97*, TRPC4 potent inactive, TRPC4 act inactive, TRPC6 act inactive, TRPC4 inh inactive, HEK293 MPD ctr-2 inactive, HEK293 MPD ctr 2-2 108.0%*, TRPC4 ctr mod inactive, TRPC4 ctr inh 2 32.0%*, TRPC6 inh conf 48.5%* and TRPC6 act confirm inactive.
